Measurements as given in ChEMBL document CHEMBL1150128, “New antioxidant hydroquinone derivatives from the algicolous marine fungus Acremonium sp” (J Nat Prod, 2002).
Activity calls are given as the source filed them. The rule behind the calls is not given here.

How the values were obtained:
[1] = tested on: Radical scavenging activity; test: Antioxidant activity assessed as DPPH free radical scavenging activity at 5 ug/mL; assay type: functional
Method in brief: (§1)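 Ethanolic sample (1 mg/mL stock) is mixed with DPPH (1 mM stock) in EtOH, shaken briefly, and held at room temperature in the dark for 30 min. Radical scavenging is read as absorbance at 517 nm of sample versus control. Results are reported at the listed concentrations in µg/mL.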

[2] = tested on: Radical scavenging activity; test: Antioxidant activity assessed as DPPH free radical scavenging activity at 25 ug/mL; assay type: functional; method in brief: as §1
[3] = tested on: Radical scavenging activity; test: Antioxidant activity assessed as DPPH free radical scavenging activity at 50 ug/mL; assay type: functional; method in brief: as §1
[4] = tested on: Radical scavenging activity; test: Antioxidant activity assessed as DPPH free radical scavenging activity at 100 ug/mL; assay type: functional; method in brief: as §1
[5] = tested on: Radical scavenging activity; test: Antioxidant activity assessed as DPPH free radical scavenging activity at 500 ug/mL; assay type: functional; method in brief: as §1
[6] = Antioxidant activity assessed as inhibition of linolenic acid peroxidation at 7.4 ug/mL by TBARS assay; assay type: functional
Method in brief: (§2)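 Linolenic acid methyl ester (70 mM stock in EtOH) is oxidized with sample (1 or 0.2 mg/mL ethanolic stock) in 50 mM phosphate buffer pH 7.2 with SDS and FeSO4 in 0.025 M HCl. Incubation is 50 °C for 30 min, then covered at 60 °C for 30 min, then room temperature for 4 min. Readout is A532 minus A600, with % inhibition calculated against sample blank, control and blank.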

[7] = target: Human immunodeficiency virus type 1 reverse transcriptase (Human immunodeficiency virus 1) (UniProt Q72547); test: Inhibition of HIV1 reverse transcriptase by ELISA
[8] = target: Tyrosine-protein kinase Lck (Homo sapiens) (UniProt P06239); test: Inhibition of p56lck by ELISA
Sequence of Tyrosine-protein kinase Lck (Homo sapiens) (P06239 2-509 limits assumed): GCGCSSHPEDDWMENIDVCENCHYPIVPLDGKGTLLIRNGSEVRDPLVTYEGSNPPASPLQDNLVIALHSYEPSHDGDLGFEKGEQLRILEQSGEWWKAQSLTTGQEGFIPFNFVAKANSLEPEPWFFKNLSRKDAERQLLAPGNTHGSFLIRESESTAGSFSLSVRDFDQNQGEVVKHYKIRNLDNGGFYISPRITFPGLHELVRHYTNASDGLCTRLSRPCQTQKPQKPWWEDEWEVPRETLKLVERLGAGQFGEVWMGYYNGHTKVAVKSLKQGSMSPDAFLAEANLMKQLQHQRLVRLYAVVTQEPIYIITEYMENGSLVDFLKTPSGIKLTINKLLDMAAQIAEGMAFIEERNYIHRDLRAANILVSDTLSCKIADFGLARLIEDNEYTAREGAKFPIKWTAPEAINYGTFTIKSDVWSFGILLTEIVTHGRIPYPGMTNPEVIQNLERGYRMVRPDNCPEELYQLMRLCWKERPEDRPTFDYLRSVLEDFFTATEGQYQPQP

[9] = Antioxidant activity assessed as inhibition of linolenic acid peroxidation at 37 ug/mL by TBARS assay; assay type: functional; method in brief: as §2

SMILES | Activity [1] [%] | Activity [2] [%] | Activity [3] [%] | Activity [4] [%] | Activity [5] [%] | inhibition [6] [%] | Activity [7] | Activity [8] | inhibition [9] [%]
OC[C@H]1O[C@@H](Oc2ccc(O)cc2)[C@H](O)[C@@H](O)[C@@H]1O | 1.9 | 18.3 | 23.5 | 52.6 | 78.6 | – | – | – | –
COC(=O)CCC(C(=O)O)=C(C)C | – | – | 3.4 | 10.3 | 35.1 | -8.6 | – | – | –
COC(=O)C(CCC(=O)O)=C(C)C | – | – | 3.4 | 10.3 | 35.1 | -8.6 | – | – | –
CC(C)(O)C1Cc2cc(O)ccc2O1 (centres undefined) | 35.3 | 85.8 | 89.1 | 90.2 | 90.4 | – | inactive | inactive | 15.9
CC(C)=C(CCC(=O)O)C(=O)O | – | – | -0.5 | 3.8 | 15.3 | -9 | inactive | inactive | –
C=C(C)C(CCC(=O)OC)C(=O)O (centres undefined) | – | – | 3.4 | 10.3 | 35.1 | -8.6 | – | – | –
CC(C)(O)C(O)Cc1cc(O)ccc1O (centres undefined) | – | 90.2 | 90.7 | 89.9 | 82.9 | 2 | – | – | 16.6
CC1(C)Oc2ccc(O)cc2CC1O (centres undefined) | 25.7 | 72.9 | 85.1 | 89.1 | 89.9 | -9.8 | inactive | inactive | 9.2
C=C(C)C1Cc2c(O)ccc(O[C@@H]3O[C@H](CO)[C@@H](O)[C@H](O)[C@H]3O)c21 (some centres undefined) | 5.6 | 17.5 | 27.7 | 43 | 79.9 | – | inactive | inactive | –
C=C(C)C1Cc2c(O)ccc(O)c21 (centres undefined) | 26 | 85.5 | 90 | 90 | 90.1 | 13.9 | inactive | inactive | 35.5
Cc1cc(C(C)(C)C)c(O)c(C(C)(C)C)c1 | 6 | 24.2 | 41.1 | 63.8 | 89.8 | 36.2 | – | – | 43.9
